Screening data deposited in PubChem BioAssay by Johns Hopkins Ion Channel Center.
Sampled rows, rich in hits. Any-hit rate of the full collection: about 2.9%.
TRPC4 potent – allosteric potentiators of mouse TRPC4 channel; Q9QUQ5; HEK293 TRPC4beta/mu-opioid, DAMGO EC20, Fluo-4 Ca2+ flux; active compounds read high; B-score at 10 µM; actives 0.42% (n = 310,000);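 active = B-score of calcium response area above 5 SD of library B-scores, with initial fluorescence ratio within 5 SD of library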;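 also: B-score of integrated fluorescence ratio over time as area under calcium response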
Target sequence (Q9QUQ5 whole entry, looked up): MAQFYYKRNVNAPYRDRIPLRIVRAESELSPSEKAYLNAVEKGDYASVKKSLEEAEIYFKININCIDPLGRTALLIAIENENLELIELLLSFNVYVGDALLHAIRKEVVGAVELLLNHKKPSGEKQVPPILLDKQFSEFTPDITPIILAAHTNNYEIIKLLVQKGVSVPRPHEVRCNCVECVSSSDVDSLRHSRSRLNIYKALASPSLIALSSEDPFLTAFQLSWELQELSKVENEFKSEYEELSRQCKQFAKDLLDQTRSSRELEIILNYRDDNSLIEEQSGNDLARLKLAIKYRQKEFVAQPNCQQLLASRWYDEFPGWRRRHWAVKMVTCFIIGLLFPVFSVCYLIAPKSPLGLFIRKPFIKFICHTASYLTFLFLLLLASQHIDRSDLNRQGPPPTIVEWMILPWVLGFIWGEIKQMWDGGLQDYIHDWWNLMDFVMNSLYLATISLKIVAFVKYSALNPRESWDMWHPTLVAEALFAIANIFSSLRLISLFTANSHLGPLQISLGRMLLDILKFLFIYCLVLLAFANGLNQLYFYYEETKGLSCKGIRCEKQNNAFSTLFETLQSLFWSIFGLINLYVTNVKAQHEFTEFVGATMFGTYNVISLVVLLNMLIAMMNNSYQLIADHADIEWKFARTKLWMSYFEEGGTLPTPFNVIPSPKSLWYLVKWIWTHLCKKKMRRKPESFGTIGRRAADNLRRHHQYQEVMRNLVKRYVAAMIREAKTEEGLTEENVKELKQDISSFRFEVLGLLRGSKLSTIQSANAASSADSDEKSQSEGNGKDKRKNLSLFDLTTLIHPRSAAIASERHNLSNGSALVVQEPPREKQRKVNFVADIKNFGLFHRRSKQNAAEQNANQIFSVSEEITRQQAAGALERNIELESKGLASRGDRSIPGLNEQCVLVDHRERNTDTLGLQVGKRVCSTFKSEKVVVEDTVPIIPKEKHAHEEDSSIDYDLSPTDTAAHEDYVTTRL
TRPC6 inhibitor – blocks the mouse TRPC6 cation channel. actives 1.1% (n = 310,000). HEK293-TRPC6, membrane potential dye, ACh-evoked depolarization; active compounds read low. AID 2553. B-score at 10 µM;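 active = B-score under library mean minus 3 SD, initial fluorescence not abnormally high, positive integrated signal ratio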;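 also: B-score derived from integrated fluorescence ratio over the kinetic read; more negative B-score means stronger inhibition of depolarization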
TRPC4 inh – blocks the mouse TRPC4 cation channel; Q9QUQ5; HEK293 TRPC4beta/mu-opioid, DAMGO-evoked Fluo4 calcium flux; active compounds read low; B-score at 10 µM; actives 0.39% (n = 300,000);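 active = B-score over 3 SD under the library average, no early fluorescence shift, positive overall ratio signal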
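Assay system: HEK293 cells with stable TRPC4beta plus mu-opioid receptor expression. Dosing: single dose. Measured by: Fluo4 Ca2+ flux fluorescence. Also added: DAMGO in two steps, submaximal then maximal. Read-out: B score from integrated Fluo4 fluorescence ratio.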
Kir21 block – inhibitors of mouse Kir2.1 inward-rectifier potassium channel. AID 1672. B-score at 10 µM. HEK293-Kir2.1, FluxOR thallium flux fluorescence; active compounds read low. P35561. actives 0.85% (n = 310,000);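 active = fluorescence ratio B-score at or below minus 3 SD of library scores, with starting-brightness B-score within 2 SD, cut at about -4.2 in these data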;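 also: channel flux triggered by added potassium and thallium sulfate stimulus; B-score of peak minus minimum fluorescence over baseline after thallium stimulus; more negative B-score means stronger Kir2.1 block with less thallium influx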
TRPC6 activator – activators of mouse TRPC6 channel. Q61143. HEK293-TRPC6 membrane potential dye fluorescence; active compounds read high. B-score at 10 µM. actives 0.13% (n = 310,000);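 active = B-score of the integrated fluorescence ratio above library mean plus 3 SD, and starting fluorescence ratio within library mean plus 5 SD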;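 also: higher score means more depolarization so channel activation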
TRPC4 agonist – opens the mouse TRPC4 cation channel. Q9QUQ5. HEK293 TRPC4beta/mu-opioid, Fluo4 calcium fluorescence; active compounds read high. B-score at 10 µM. actives 0.49% (n = 310,000). AID 2237;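 active = B-score above 5 SD of library B-scores, and initial fluorescence ratio not above library mean plus 5 SD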;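 also: positive B-score marks a calcium rise read as TRPC4 activation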
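Assay system: HEK293 stable line with TRPC4beta plus mu-opioid receptor. Times: dye 45 min RT, read 110 s. Measured by: kinetic Fluo4 calcium fluorescence. Measure: B score of integrated ratio. Controls: assay buffer as low control, maximal DAMGO as high control.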
An asterisk follows results filed as active; i = inactive.

SMILES	TRPC4 potent	TRPC6 inhibitor	TRPC4 inh	Kir21 block	TRPC6 activator	TRPC4 agonist
CCOC(=O)c1c(S(=O)(=O)NCc2ccc(C)o2)c(C)n(C)c1C	i	i	i	-3.5	i	i
O=C(c1sc2ccccc2c1Cl)N(Cc1ccccc1)C1CCS(=O)(=O)C1 (stereo not given)	i	i	i	1.4	i	107*
CCCCN1C2=NCCCN2c2ccccc21	i	i	i	1.1	i	i
CCC(=O)N(C)CCc1cc2c(c(OC)c1/C=N/NC(=O)c1ccc(Br)cc1)OCO2	i	i	-7*	-0.89	i	i
Cc1cc(-c2c(C)[nH]n(-c3ccccc3)c2=O)n[nH]1	i	i	i	-0.11	i	i
O=C(Nc1cc(SCCO)cc([N+](=O)[O-])c1)c1ccc(Br)o1	i	i	-5*	-2.4	i	i
Cc1cccc(C(=O)Oc2ccc3ccc(O)cc3c2)c1	i	i	i	0.31	i	i
Cc1cccn2c(=O)c(/C=N/O)c(N3CCCC3)nc12	i	i	-8*	0	i	i
CC(=O)O[C@H]1CC[C@@]2(C)C(CCC3C2CC[C@]2(C)OC(=O)CCC32)C1 (stereo not given in full)	10*	i	i	-1.4	i	i
Cc1cccc(N(C(=O)c2snc(C(N)=O)c2N)C(C(=O)NCC2CCCO2)c2ccc3ncccc3c2)c1 (stereo not given)	i	i	-6*	1	i	i
Cc1cc(Nc2ccc([N+](=O)[O-])cc2)c2ccccc2n1	i	i	i	0	i	i
Cc1cc(C)c(C(=O)c2ccc(C(=O)N3CCCCC3)cc2)c(C)c1	16*	i	i	0.21	i	i
Cc1[nH]c2ccc(Br)cc2c(=O)c1CN1CCCCC1	10*	i	i	-0.19	i	i
O=C(/C=C/c1ccccc1)n1cnnc1SC/C=C/c1ccccc1	i	i	i	-6.9*	i	i
COc1ccc(C(=O)CCc2ccccc2)c(O)c1	i	i	i	2	i	i
COc1ccc(C)cc1NC(=O)CSc1nc2ccccc2nc1N1CC(C)OC(C)C1 (stereo not given)	i	i	i	1.6	i	i
COc1ccccc1N1CCN(C(=O)C2CCN(C(=O)c3cccc(Cl)c3)CC2)CC1	i	i	i	-0.53	i	i
Cc1noc(C)c1COC(=O)C1(c2cccc(F)c2)CCCC1	i	i	i	-4.3*	i	i
Cc1ccc2nc(Cl)c3cc(C(=O)N(CCN(C)C)Cc4ccco4)sc3c2c1	i	i	i	-4.5*	i	54*
CC(C)c1ccccc1OCCCCCNCCO	13*	i	i	-4	i	i
Cc1ccc2cc3cc(C(=O)NCCCN4CCCC4)oc3nc2c1	i	i	i	0.83	i	i
O=C(COc1ccc([N+](=O)[O-])cc1)NCCC1=CCCCC1	i	i	i	-0.32	i	i
CC1(C)CC(=O)CC2(C1)NCC(c1ccccc1)c1c2[nH]c2ccccc12 (stereo not given)	i	i	i	-0.73	i	i
CCN(Cc1ccccc1)Cc1nnnn1Cc1ccccc1	i	i	i	-6.9*	i	i
O=C(NCC(c1ccco1)N1CCCC1)c1sc2ccccc2c1Cl (stereo not given)	i	i	i	-0.92	i	43*
SMILES	TRPC4 potent	TRPC6 inhibitor	TRPC4 inh	Kir21 block	TRPC6 activator	TRPC4 agonist
CC(C)(C)c1csc(NC(=O)Cc2cccs2)n1	69*	i	i	-2.3	i	i
COc1ccc(-c2cc(=O)oc3c(C)c(O)c(CN(C)C)cc23)cc1	i	i	i	0.15	i	i
CCN(CC)C(=O)c1sc2nc(-c3ccccn3)[nH]c(=O)c2c1C	i	i	i	-2.9	i	68*
COc1ccc(Nc2nc(N)nc(CN3CCC(Cc4ccccc4)CC3)n2)cc1	i	i	i	-4.4*	i	i
CC(=O)Nc1ccc(S(=O)(=O)N2CCN(C(=O)c3ncoc3-c3ccc(F)cc3)CC2)cc1	i	i	i	-0.46	i	i
CSc1ccccc1OCc1cc(C(=O)N(Cc2nccn2C)C(C)C)no1	i	i	i	1.2	i	i
Cc1cccc(NC(=O)CCCn2cc([N+](=O)[O-])cn2)n1	i	i	i	0.54	i	i
COc1ccc(C2Nc3ccc(Br)cc3C(c3ccccc3)N2CC(=O)O)cc1 (stereo not given)	i	i	i	0.5	i	i
CC(=O)Nc1ccc(Nc2ccc3c4c(cc(=O)n3C)-c3ccccc3C(=O)c24)cc1	i	i	i	-0.3	i	i
CC(=O)n1cc([C@H]2C=C(C(N)=O)O[C@@H](OCc3ccc(CO)cc3)C2)c2ccccc21	i	i	i	1.5	i	51*
COc1ccc(COCC(O)CN(Cc2ccco2)Cc2ccccc2O)cc1 (stereo not given)	i	i	i	-6.7*	i	i
COc1ccc(Nc2c3c(nc4ccccc24)CCC3)c(OC)c1	i	i	-5*	-0.34	i	i
CCSC1(SCC)N=C(N)C2(C#N)C(c3ccc(F)cc3)C12C#N (stereo not given)	i	i	i	-4.7*	i	i
CCN1C(=O)CSc2ccc(C(=O)NCc3ccc(OC)cc3)cc21	i	i	i	-8.9*	i	i
CC(NC(=O)/C=C/c1ccccc1)c1ccccc1 (stereo not given)	i	i	i	-1.4	i	i
COc1ccc(Nc2nc(C)c3ccccc3n2)cc1	i	i	i	1	i	i
COc1ccc(CCN(C)C2CCCN(S(=O)(=O)c3ccccc3)C2)cc1OC (stereo not given)	i	i	i	0.01	i	i
CC1CCN(CCCNC(=O)c2cc3c(Cl)nc4ccccc4c3s2)CC1	i	i	i	0.56	i	i
CCOC(=O)Nc1ccc(N2CCOCC2)c(S(=O)(=O)N2CCOCC2)c1	i	i	i	0.09	i	i
O=C(CCCC(=O)OCC(=O)c1ccc(Cl)cc1)NC1CCCCC1	i	i	i	0.06	i	i
CC(C)(C)c1cnnn1-c1ccc(C(=O)CCl)cc1	i	i	i	-6.5*	i	i
